The entries come from a sample that favours hits as a whole.
Ecoli WT growth: blocks growth of wild type E. coli BW25113 | E. coli BW25113 growth inhibition, OD600 | inhibition, % at 10 µM | actives 0.05% (n = 20,000); in the data active means inhibition above about 40%;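 further: bacteria exposed to compound for 20 hours at 37 °C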
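Assay system: Bacterial strain in a whole-cell growth screen | Amount: Inoculum from a 1:1000 dilution of a 1.5 h subculture | Detection: Absorbance at 615 nm as a measure of bacterial growth | Timing: 20 h exposure, 37 °C | Buffer or medium: LB plus kanamycin 50 µg/mL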
Starred values were filed as active, the others as inactive.

SMILES	Ecoli WT growth
CN(C)[C@@H]1C(=O)C(C(N)=O)=C(O)[C@@]2(O)C(=O)C3=C(O)c4c(O)cccc4[C@@](C)(O)[C@H]3[C@H](O)[C@@H]12	40*
CN(C)CCN=Cc1c(O)n(-c2cccc3ccccc23)c(=O)[nH]c1=O	-6
CCSc1cc(C2C(C#N)=C(N)Oc3n[nH]c(C)c32)c(C)o1 (configuration not stated)	4
O=C(CCCN1CCC2(CC1)C(=O)NCN2c1ccccc1)c1ccc(F)cc1	-3
COc1ccccc1N1CCN(Cc2cccc(OC)c2O)CC1	6

Bioassay records as filed in PubChem BioAssay.
